Measurements from article PMC6369589 (Cell, 2019).

How the values were obtained:
Ae. aegypti NPYLR7 = Ae. aegypti NPYLR7 (Aedes aegypti, UniProt U5N1H5); assay: GCaMP6s calcium cell-based assay, HEK293T cells expressing NPYLR7 and Gqα15
In short: (§1)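 HEK293T cells transiently co-transfected (Lipofectamine 2000) with 1 μg each of GCaMP6s, mouse Gqα15 and receptor plasmids. Cells were plated overnight in DMEM/FBS at 37°C, 5% CO2, then imaged in HBSS + 20 mM HEPES. Test agonist plus inhibitor added after 30 s baseline; GFP fluorescence read every 1 s for 5 min, normalized to baseline. Log(inhibitor)-response nonlinear fit; mean ± SD, 3 trials × 4 replicates.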

Ae. aegypti NPYLR5 = assay: GCaMP6s calcium cell-based assay, HEK293T cells expressing NPYLR5 and Gqα15; set-up: species or system Aedes aegypti; settings: dose-inhibition of TM30335 activation
In short: as §1

[1] = system: Ae. aegypti female mosquitoes; assay: Miniport olfactometer host-seeking after Glytube drug-feeding; format: in vivo, Aedes aegypti; settings: fed in protein-rich artificial blood-meal, assayed 2 days after feeding

N=C(N)NCCC[C@H](NC(=O)CC1(CC(=O)N2CCN(C3c4ccccc4NC(=O)c4ccccc43)CC2)CCCC1)C(=O)NCCn1c(=O)n(-c2ccccc2)n(-c2ccccc2)c1=O (stereo partly drawn) [BIIE0246]
IC50 (Ae. aegypti NPYLR7): 5.1 µM | effect on NPYLR5 responses to TM30335 (Ae. aegypti NPYLR5): no effect | release from host-seeking suppression in miniport olfactometer [1]: dose-dependent release from suppression
